Reference: ChEMBL document CHEMBL1649122, “Abc1p is a multidrug efflux transporter that tips the balance in favor of innate azole resistance in Candida krusei” (2009)
Each block holds one compound with its values, some of them ahead of it. Active and inactive are the calls of the source. No cut-off for these calls is given here. *1 amine or outer side, *2 acyl side, *3 side chain or, on linkers, in order; H or OH if unused. Where a SMILES comes first, the peptide text is derived from it. [ ]: non-standard residue; d: D form. X1 = CC[C@@H](C)[C@@H](O[*:1])C(=O)[*:2]; NMeVal(β-OH) = CN[C@H](C(=O)O)C(C)(C)O; NMeF = CN[C@@H](Cc1ccccc1)C(=O)O; aIle = CC[C@@H](C)[C@H](N)C(=O)O; NMeV = CN[C@H](C(=O)O)C(C)C

Assays:
Conditions in all cases: Pichia kudriavzevii
[1] = molecular target: ATP binding cassette transporter Abc1p (Issatchenkia orientalis) (UniProt Q09GQ4); assay: Inhibition of Candida krusei ABC1 expressed in Saccharomyces cerevisiae isolate ADdelta at 12 nM
Outline: (§1)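 Agarose disk-diffusion test of S. cerevisiae AD overexpressing C. krusei Abc1p, with the parent AD strain as comparison. Cells were pregrown from YPD overnight into CSM to mid-log at 30°C. They were seeded at OD600 0.008 in CSM with 0.6% agarose, overlaid on CSM agar (pH 7.0). Paper disks carrying set nmol amounts of xenobiotic were applied, and plates were incubated at 30°C for 48 h before reading growth inhibition zones.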

[2] = molecular target: ATP binding cassette transporter Abc1p (Issatchenkia orientalis) (UniProt Q09GQ4); assay: Inhibition of Candida krusei ABC1 expressed in Saccharomyces cerevisiae isolate ADdelta at 2.5 uM; outline: as §1
[3] = molecular target: ATP binding cassette transporter Abc1p (Issatchenkia orientalis) (UniProt Q09GQ4); assay: Inhibition of Candida krusei ABC1 expressed in Saccharomyces cerevisiae isolate ADdelta at 20 nM
[4] = molecular target: ATP binding cassette transporter Abc1p (Issatchenkia orientalis) (UniProt Q09GQ4); assay: Inhibition of Candida krusei ABC1 expressed in Saccharomyces cerevisiae isolate ADdelta at 0.24 nM
[5] = molecular target: ATP binding cassette transporter Abc1p (Issatchenkia orientalis) (UniProt Q09GQ4); assay: Inhibition of Candida krusei ABC1 expressed in Saccharomyces cerevisiae isolate ADdelta at 4 nM
[6] = molecular target: ATP binding cassette transporter Abc1p (Issatchenkia orientalis) (UniProt Q09GQ4); assay: Inhibition of Candida krusei ABC1 expressed in Saccharomyces cerevisiae isolate ADdelta at 620 nM; outline: as §1
[7] = molecular target: ATP binding cassette transporter Abc1p (Issatchenkia orientalis) (UniProt Q09GQ4); assay: Inhibition of Candida krusei ABC1 expressed in Saccharomyces cerevisiae isolate ADdelta at 131 nM; outline: as §1
[8] = molecular target: ATP binding cassette transporter Abc1p (Issatchenkia orientalis) (UniProt Q09GQ4); assay: Inhibition of Candida krusei ABC1 expressed in Saccharomyces cerevisiae isolate ADdelta at 16 nM; outline: as §1
[9] = molecular target: ATP binding cassette transporter Abc1p (Issatchenkia orientalis) (UniProt Q09GQ4); assay: Inhibition of Candida krusei ABC1 expressed in Saccharomyces cerevisiae isolate ADdelta at 7 nM

Activity [1]: Active
SMILES: CC[C@@]1([C@@H]2O[C@@H]([C@H]3O[C@@](O)(CO)[C@H](C)C[C@@H]3C)C[C@@H]2C)CC[C@H]([C@]2(C)CC[C@]3(C[C@H](O)[C@@H](C)[C@@H]([C@@H](C)[C@@H](OC)[C@H](C)C(=O)O)O3)O2)O1

Activity [2]: inactive
SMILES: C[C@H]1c2cccc(O)c2C(=O)C2=C(O)[C@]3(O)C(=O)C(C(N)=O)=C(O)[C@@H](N(C)C)[C@@H]3[C@@H](O)[C@@H]21

SMILES: C=C1[C@@H](C)[C@H]2[C@H](Cc3ccccc3)NC(=O)[C@]23[C@H](OC(C)=O)/C=C/[C@@](C)(O)C(=O)[C@@H](C)C/C=C/[C@H]3[C@@H]1O
Activity [3]: Active

SMILES: C/C1=C/C(=O)O[C@@H]2C[C@@H](CC[C@H](C)/C=C\C=C\CC1)O[C@@](O)([C@@H]1CSC(=O)N1)C2
Activity [4]: Active

SMILES: O=[N+]([O-])c1cc[n+]([O-])c2ccccc12
Activity [5]: inactive

Activity [6]: inactive
SMILES: CN1CCN(CCCN2c3ccccc3Sc3ccc(C(F)(F)F)cc32)CC1

Activity [7]: Active
SMILES: COC(=O)c1ccccc1-c1c2ccc(=N)cc-2oc2cc(N)ccc12

Activity [8]: Active
SMILES: CC/N=c1\cc2oc3cc(NCC)c(C)cc3c(-c3ccccc3C(=O)OCC)c-2cc1C

SMILES: CC[C@@H](C)[C@@H]1NC(=O)[C@@H]2CCCN2C(=O)[C@H](Cc2ccccc2)N(C)C(=O)[C@H](Cc2ccccc2)NC(=O)[C@H](C(C)C)N(C)C(=O)[C@@H]([C@H](C)CC)OC(=O)[C@H](C(C)(C)O)N(C)C(=O)[C@H](CC(C)C)NC(=O)[C@H](C(C)C)N(C)C1=O (cyclo(F[NMeF]P[aIle][NMeV]L[NMeVal(β-OH)][X1][NMeV]))
Activity [9]: inactive
